Source: PubChem BioAssay (several laboratories)
PP5 inh: PP5 phosphatase inhibitors, primary screen, biochemical, fluorescence. Serine/threonine-protein phosphatase 5 (Homo sapiens), P53041. purified PP5c, OMFP substrate fluorescence. inhibition, % at 6.7 µM. hit rate 0.18% among 320,000;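 active = inhibition above the campaign's mean inhibition across all tested compounds plus 3 SD, cut at about 9.5% in these data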;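 also: 0% = DMSO only and 100% = 100 µM cantharidin control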
Target sequence (P53041 whole entry, looked up): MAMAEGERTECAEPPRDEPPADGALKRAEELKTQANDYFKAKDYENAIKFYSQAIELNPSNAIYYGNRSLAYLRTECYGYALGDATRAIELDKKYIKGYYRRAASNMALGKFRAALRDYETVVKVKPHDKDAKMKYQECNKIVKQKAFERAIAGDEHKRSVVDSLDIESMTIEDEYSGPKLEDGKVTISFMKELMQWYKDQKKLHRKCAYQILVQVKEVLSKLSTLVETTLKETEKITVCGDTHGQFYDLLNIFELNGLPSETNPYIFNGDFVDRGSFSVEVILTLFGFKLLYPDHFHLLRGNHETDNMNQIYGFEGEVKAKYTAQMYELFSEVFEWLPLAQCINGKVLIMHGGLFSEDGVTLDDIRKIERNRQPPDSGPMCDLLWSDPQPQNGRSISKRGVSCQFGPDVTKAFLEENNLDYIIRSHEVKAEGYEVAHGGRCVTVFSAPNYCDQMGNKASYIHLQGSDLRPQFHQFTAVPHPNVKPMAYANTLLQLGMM
PAD4 inh: human PAD4 inhibitors, primary screen, biochemical, fluorescence polarization, 1536-well format; Protein-arginine deiminase type-4 (Homo sapiens), Q9UM07; recombinant PAD4, RCA probe fluorescence polarization; inhibition, % at 6.36 µM; hit rate 0.41% among 330,000;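 active = percent inhibition above a cutoff equal to the mean of all tested compounds plus 3 SD, cut at about 15% in these data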;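 also: 0% = PAD4 with RCA probe and DMSO and 100% = probe without PAD4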
GSTO1 counter: inhibitors of recombinant GSTO1, primary screen, counter-screen for RBBP9 inhibitor project, biochemical, fluorescence polarization. activity-based probe fluorescence polarization. inhibition, % at 5.96 µM. hit rate 1.1% among 300,000. AID 1974, 2009;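 active = inhibition above the campaign mean inhibition plus 3 SD, cut at about 35% in these data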;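 also: 0% = GSTO1-1 with DMSO and 100% = wells lacking GSTO1-1 enzyme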
UCH37 inh: inhibitors of human UCH37 deubiquitinase, primary screen, biochemical, Ub-AMC cleavage, fluorescence; Ubiquitin carboxyl-terminal hydrolase isozyme L5 (Homo sapiens), Q9Y5K5; purified proteasome/UCH37; inhibition, % (test concentration not listed); hit rate 0.33% among 330,000;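 active = mean inhibition over replicate wells above about 20%, limit read from the data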;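 also: 0% = compound-free wells with enzyme and 100% = wells lacking proteasome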
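Material: human UCH37 enzyme supplied as purified proteasome complex / Amount: 0.15 nM proteasome as dispensed / Buffer or medium: pH 7.4 Tris-HCl (50 mM) with ovalbumin, ATP-MgCl2, DTT / Times: preincubation 30 min, reaction 25 min, room temperature / Technique: AMC fluorescence from Ub-AMC cleavage, excitation 355 nm, emission 460 nm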
Apaf-1 inh: inhibitors of human Apaf-1 apoptosome, primary screen, biochemical, DEVD-Rh110 fluorescence, uHTS; Apoptotic protease-activating factor 1 (Homo sapiens), O14727; reconstituted apoptosome caspase-3 activity; inhibition, % at 20 µM; hit rate 0.71% among 330,000; AID 489030, 2010; active = inhibition of at least 40% at 20 µM;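 also: plate controls were DMSO wells for no effect and DEVD-CHO caspase inhibitor wells for full effect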
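Material: reconstituted apoptosome with Apaf-1, cytochrome c, caspase-9, procaspase-3, dATP; medium: pH 7.5 Hepes buffer with CHAPS, BSA, DTT; also added: cytochrome c and DEVD-Rh110 substrate; timing: 30 min plus 50 min, RT; signal: Rh110 fluorescence intensity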
Fh CTSL1 inh: Fasciola hepatica cathepsin L1 inhibitors, primary screen, counter-screen for PFM18AAP inhibitor project, biochemical, QFRET, fluorogenic peptide substrate; recombinant F. hepatica cathepsin L1, Z-Leu-Arg-MCA fluorescence; inhibition, % at 5.96 µM; hit rate 0.49% among 300,000;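 active = inhibition above the mean of all tested compounds plus 3 SD, set per screening campaign, cut at about 17% in these data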;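 also: 0% = plate median of test compound wells and 100% = 1 µM Z-Phe-Ala-diazomethylketone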
Apaf-1 inh conf: Apaf-1 inhibitors, single-dose retest, confirmation, biochemical, fluorescence, DEVD-Rh110, 20 µM; reconstituted apoptosome, caspase-3 DEVD-Rh110 fluorescence; shares compounds with Apaf-1 inh; inhibition, % at 20 µM; hit rate 25% among 1,800;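 active = mean inhibition of at least 40% at 20 µM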;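 also: plate controls were DMSO wells for no effect and DEVD-CHO caspase inhibitor control wells for full effect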
Rh110 quench: Rh110 fluorescence interference by putative Apaf-1 inhibitors, confirmation, artefact control for Apaf-1 inhibitor project, biochemical, 20 µM | 1,800 tested, under 10 active | quenched caspase reaction | shares compounds with Apaf-1 inh | activation (fluorescence interference), % at 20 µM;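 active = signal rise of 40% or more at 20 µM, treated as a fluorescence artifact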
Fluor interf inh: fluorescence interference of Apaf-1 inhibitor hits, dose response, artefact control for Apaf-1 inhibitor project | IC50, µM | AID 588538, 2011 | 460 tested, under 10 active | fluorescence interference counterscreen, Apaf-1 assay format | shares compounds with Apaf-1 inh; call rule not given here
* = called active by the depositor; · = no result given. Most compounds without a hit are left out; they make up all but 2% or so of the library.

SMILES | PP5 inh | PAD4 inh | GSTO1 counter | UCH37 inh | Apaf-1 inh | Fh CTSL1 inh | Apaf-1 inh conf | Rh110 quench | others
COc1ccccc1-c1oc2ccccc2c1C#CC1(N)CCCCC1 | 2 | 1 | · | · | 68* | · | 28 | 5
COC(=O)NN=Cc1c(C)c(C(=O)c2ccc(F)cc2)n2ccccc12 | · | · | · | 4 | · | · | · | ·
Cc1csc(NN=Cc2ccc([N+](=O)[O-])cc2)n1 | · | · | · | 3 | · | · | · | ·
CN(N=Cc1ccc(O)c(O)c1)c1nc(-c2ccccc2)cc(-c2ccccc2)n1 | · | · | · | 7 | · | · | · | ·
CCOC(=O)/C(=C/c1ccc(OC(=O)c2ccccc2)cc1)C(C)=O | 2 | 1 | 11 | 4 | 16 | -1 | · | ·
c1csc(Cc2nn3c(-c4n[nH]c5c4CCC5)nnc3s2)c1 | 1 | -5 | 5 | 1 | 41* | 0 | 34 | 7
C#CCOCCOCCOCCNc1nc(N2CCN(C(=O)CCCCCCCCCCNC(=O)[C@H]([C@@H](C)CC)n3cc(CCCCCN)nn3)CC2)nc(N2CCN(C(=O)CCCCCCCCCCNC(=O)[C@H](CO)n3cc(CCCCCN)nn3)CC2)n1 | 5 | 0 | -5 | · | 71* | 2 | 48* | 9 | Fluor interf inh=>100
CC(C)C[C@H](NC(=O)c1nc[nH]c1C(=O)N[C@@H](CCCCN)C(=O)OC(C)(C)C)C(=O)OC(C)(C)C | · | -1 | · | -2 | 43* | · | 10 | 7
Cc1[nH]n(-c2ccccc2)c(=O)c1-c1ccccc1 | 2 | 2 | -8 | 2 | 3 | 4 | · | ·
C#CCOCCOCCOCCNc1nc(N2CCN(C(=O)[C@H](CCCCN)n3cc(CCCC)nn3)CC2)nc(N2CCN(C(=O)[C@H](CCCCN)n3cc(CCCC)nn3)CC2)n1 | 0 | -2 | 7 | -1 | 50* | -5 | 11 | -3
N#Cc1ccc(OCC(=O)NCC2(N3CCCCC3)CCCCC2)cc1 | 0 | -3 | -5 | 1 | -5 | 5 | · | ·
CN(C)C=NS(=O)(=O)c1ccc(Cl)cc1 | · | · | · | 0 | · | · | · | ·
COc1ccc(NC(=O)CC2Nc3cccc4cccc(c34)NC2=O)cc1 (configuration not stated) | 1 | -11 | 32 | -3 | 94* | 5 | 11 | 1
NC(=O)C(=NO)c1ccccc1 | · | · | · | 5 | · | · | · | ·
CC(=O)Nc1cccc(C(C)=NN2C(C)CCCC2C)c1 (configuration not stated) | · | · | · | 2 | · | · | · | ·
CC1CC2(CCCCC2)N2C(=O)C(=O)c3cccc1c32 (configuration not stated) | 2 | -1 | 3 | 3 | 41* | -2 | 41* | 5 | Fluor interf inh=>100
C/C(=N\NC(=O)CNc1cccc2ccccc12)c1ccccc1 | 0 | 0 | 10 | · | 83* | 1 | 15 | 8
Nc1c(C(=O)NN=Cc2ccc([N+](=O)[O-])cc2)sc2nnc(-c3ccccc3)c(-c3ccccc3)c12 | · | · | · | 7 | · | · | · | ·
CCOC(=O)c1ccc(N2CSC3=C(C#N)C(c4cccs4)CC(=O)N3C2)cc1 (configuration not stated) | 0 | -12 | 5 | 4 | 55* | 2 | 18 | 2
COc1cc(C=NNc2ccc(S(N)(=O)=O)cc2)cc(OC)c1OC | · | · | · | 4 | · | · | · | ·
O=C(OCc1nc2ccccc2s1)c1ccc([N+](=O)[O-])o1 | 1 | -8 | 22 | 4 | 69* | 7 | 15 | 7
O=C(NCCCN1CCCCCC1)c1cc2c(=O)oc3ccccc3c2s1 | 2 | 1 | -9 | -6 | 40* | 0 | 11 | 6
CCCC1S/C(=N/N=Cc2ccco2)NC1=O (configuration not stated) | · | · | · | 13 | · | · | · | ·
O=C(NCCc1ccccc1)c1ccc2nc(-c3ccco3)c(-c3ccco3)nc2c1 | 5 | -19 | 46* | -96 | 46* | 6 | 29 | 7
CC1(OC(=O)c2ccc(Cl)nc2)C(=O)C=C2C=C(c3ccsc3)OC=C2C1=O (configuration not stated) | 2 | -5 | 24 | · | 22 | -3 | · | ·
ON=C(CCc1ccccc1)C1(O)CCCCC1 | · | · | · | -1 | · | · | · | ·
